# Screens deposited in PubChem by several laboratories.
# ABCB6 inh 2 – inhibitors of human ABC transporter ABCB6; Q9NP58; K562-ABCB6 porphyrin accumulation, flow cytometry, 1 h; hits give low values; fluorescence ratio to DMSO, % at 10 µM; 360,000 tested, 0.19% active; AID 602162;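 active means fluorescence ratio to DMSO below 75%, the collection mean minus 3 SD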;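 further: signal is porphyrin accumulated inside mitochondria; 100% equals median channel fluorescence of DMSO control wells; lower ratio means ABCB6 inhibition with less porphyrin fluorescence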
# Target sequence (Q9NP58 whole entry, looked up): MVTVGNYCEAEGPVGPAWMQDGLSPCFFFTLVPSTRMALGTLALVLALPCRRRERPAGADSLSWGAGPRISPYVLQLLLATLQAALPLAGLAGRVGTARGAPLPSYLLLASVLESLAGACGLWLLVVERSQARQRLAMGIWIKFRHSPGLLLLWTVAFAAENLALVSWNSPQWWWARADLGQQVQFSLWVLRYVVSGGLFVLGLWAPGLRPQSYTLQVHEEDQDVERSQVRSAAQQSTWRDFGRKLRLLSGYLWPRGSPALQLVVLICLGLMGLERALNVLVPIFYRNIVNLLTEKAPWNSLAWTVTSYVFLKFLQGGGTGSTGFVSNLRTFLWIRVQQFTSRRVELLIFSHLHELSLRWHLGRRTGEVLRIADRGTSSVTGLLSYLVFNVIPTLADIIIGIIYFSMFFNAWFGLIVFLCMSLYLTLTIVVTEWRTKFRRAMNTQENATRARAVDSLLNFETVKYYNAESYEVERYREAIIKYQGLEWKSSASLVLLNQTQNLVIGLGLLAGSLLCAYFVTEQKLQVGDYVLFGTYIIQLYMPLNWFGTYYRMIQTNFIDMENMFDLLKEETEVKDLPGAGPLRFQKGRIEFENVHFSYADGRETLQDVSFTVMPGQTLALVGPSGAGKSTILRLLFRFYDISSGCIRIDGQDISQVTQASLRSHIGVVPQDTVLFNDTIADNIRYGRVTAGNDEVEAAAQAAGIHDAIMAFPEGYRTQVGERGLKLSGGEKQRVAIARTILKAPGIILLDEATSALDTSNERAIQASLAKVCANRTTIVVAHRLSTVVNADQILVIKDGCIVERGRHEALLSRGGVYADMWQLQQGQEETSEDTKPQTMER
# Exocytosis inh – lytic granule exocytosis inhibition; TALL-104 LAMP-1 surface exposure, flow cytometry; cells stimulated with thapsigargin and PMA; inhibition, % at 10 µM; 360,000 tested, 0.66% active;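 active means inhibition above about 55%, limit read from the data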
# CendR NRP1 mod – modulators of CendR peptide binding to human neuropilin-1 | FAM-RPARPAR peptide binding to NRP-1, fluorescence polarization | O14786 | inhibition, % at 25 µM | 360,000 tested, 0.85% active;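 active means inhibition or corrected inhibition above about 18%, plus a signal ratio from 0.5 to 1.5, limit read from the data, passing the limit was not always enough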
# Myeloid diff MLP – promotes myeloid progenitor differentiation; ER-HoxA9 myeloid progenitors, lysozyme-GFP differentiation, flow cytometry; calls only at 10 µM; 360,000 tested, 1% active; AID 624256;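 active means normalized GFP-positive differentiation at or above the plate's own cutoff, the solvent-only control mean plus 3 SD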;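 further: cells exposed to compound for four days before flow analysis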
# ATG4B inh – ATG4B (human) cysteine protease inhibition | inhibition, % at 8.33 µM | 340,000 tested, 0.51% active | ATG4B cleavage of LC3-PLA2, NBD-HPC fluorescence, 1 h | AID 504462 | Q9Y4P1; in the data active means inhibition above about 40%
# Arrestin-AP2 inh – human beta-arrestin and AP2 interaction inhibition. 340,000 tested, 0.31% active. FITC-arrestin peptide / GST-AP2 beads, flow cytometry; AP2 beta2 appendage carries R879A mutation. inhibition, % at 10 µM. AID 504490;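 active means inhibition above a set limit, near 3 SD of compounds lacking own fluorescence, cut at about 54% in these data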;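 further: plate controls were DMSO wells for no effect and 5 µM unlabelled arrestin peptide for full effect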
#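 Measured by: flow cytometry, FL1 (488/535 nm); Material: AP2 appendage R879A on GSH beads; Evaluation: percent response; Timing: pre-incubation 12 min, peptide binding 1 h, room temperature; Also added: 50 nM FITC-arrestin peptide; Medium: PBS with 0.05% Tween 20 and 0.1% BSA.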
# * = called active by the depositor; i = inactive; ? = inconclusive; nt = no result shown; + = active, no number; ! = not active in a repeat. Hits are enriched below; roughly 3.3% of the tested compounds scored in any of these assays.
SMILES,ABCB6 inh 2,Exocytosis inh,CendR NRP1 mod,Myeloid diff MLP,ATG4B inh,Arrestin-AP2 inh
O=S(=O)(NCc1cccnc1)c1ccc(Cl)s1,99.0,-1.1,5.4,i,-4.8,12.1
C#CCOCCOCCOCCNc1nc(N2CCN(C(=O)[C@H]([C@@H](C)CC)n3cc([C@@H](N)CC(C)C)nn3)CC2)nc(N2CCN(C(=O)[C@H]([C@@H](C)CC)n3cc([C@@H](N)CC(C)C)nn3)CC2)n1,96.0,-9.0,15.4,i,-19.3,-6.0
Cn1nc(N)c2ncc(-c3ccc(Cl)cc3)nc21,107.0,20.6,-9.7,i,nt,nt
COc1ccc(C2C(C(=O)c3ccco3)=C(O)C(=O)N2CCc2ccccc2)cc1OC (stereo unspecified),89.0,0.1,-7.7,+,-3.6,34.0
O=C(Cn1ncc2c(=O)oc3ccccc3c21)N1CCCN(Cc2ccccc2F)C1,78.0,18.3,-2.4,+,7.1,-0.1
O=C(NCc1ccc(F)cc1)c1cc(-c2cccs2)on1,96.0,-1.8,-25.0,i,-1.9,-6.7
CCOC1=C2[C@H](c3ccccc3)N(S(=O)(=O)c3ccc(C)cc3)[C@H](C(C)C)[C@H]2n2c(=O)n(-c3ccccc3)c(=O)n2C1,102.0,-0.5,-1.6,i,nt,nt
CCOC(=O)CCSc1nc(C)cc(C(F)(F)F)c1C#N,244.0,-1.7,-80.0,+,0.9,-4.9
O=C(COC(=O)c1ccc2ccccc2n1)NC1CCCCC1,94.0,-1.3,11.0,i,-4.9,-1.0
Cc1nc2ccc(NS(=O)(=O)c3ccc4c(c3)OCCO4)cc2s1,95.0,-5.2,22.1,+,-7.1,-7.8
CC1CCCN(c2sc(S(C)(=O)=O)nc2S(=O)(=O)c2ccc(Cl)cc2)C1 (stereo unspecified),87.0,-0.9,13.6,i,-6.2,17.5
CCc1ccc2c(Cl)c(C(=O)N/N=C/c3c[nH]c4ccccc34)sc2c1,94.0,3.0,-10.5,i,4.0,30.5
Cc1nc2ccc([N+](=O)[O-])cc2nc1C,96.0,10.4,-13.7,i,-13.0,-6.9
COc1ccc(OC)c(S(=O)(=O)Oc2ccc(N)c3ccccc23)c1,107.0,75.3*,-1.8,i,-6.0,-0.1
Cc1cccc(C(=O)OC2CCOC2=O)c1C (stereo unspecified),103.0,-5.6,3.8,i,-14.1,3.4
c1cn2c(NC3CCCCC3)c(-c3ccc(SC4CCCCC4)cc3)nc2cn1,116.0,-3.8,-39.6,i,-7.3,13.9
Cc1ccccc1-c1nc(-c2ccc(NC(=O)c3ccc4c(c3)OCO4)cc2)no1,93.0,0.5,-0.2,+,-3.1,-0.3
Cc1nc2c3cc(F)ccc3n(Cc3ccc(F)cc3)c2s1,80.0,14.1,-5.2,+,-3.2,16.8
COc1ccc2c(C=Nc3c(C)n(C)n(-c4ccccc4)c3=O)c(O)n(Cc3ccco3)c(=O)c2c1,104.0,3.6,47.8,+!,-15.6,5.2
Cc1cccc(N(C)S(=O)(=O)c2c[nH]c3ccc([N+](=O)[O-])cc23)c1,94.0,84.4*,-5.7,i,-2.8,-9.6
Nc1ccc(-c2nc3ccc([N+](=O)[O-])cc3[nH]2)cc1,93.0,-0.7,-5.5,i,-1.2,9.2
COCc1cc(=O)[nH]c(/N=C(\N)Nc2ccc(C)cc2C)n1,102.0,4.7,27.0*,i,4.6,16.8
O=[N+]([O-])c1ccc(-c2ccc(/C=N/Nc3nc(NCc4ccccc4)nc(N4CCOCC4)n3)o2)cc1,206.0,?,-129.7,+,5.2,3.4
O=C(CCC(=O)c1ccc(F)cc1)Nc1cccc(Br)c1,96.0,36.9,-34.9,i,3.2,7.4
Cc1cc(C)cc(NC(=O)COc2coc(CN3CCc4ccccc43)cc2=O)c1,105.0,-4.1,-11.9,i,9.1,25.1
NCCC1CCCC(CCN)N1 (stereo unspecified),100.0,-2.2,-2.8,i,3.5,2.8
CSCCC(C(=O)Nc1c(C)cccc1C)n1c(COc2ccc(C)cc2)nc2ccccc21 (stereo unspecified),nt,-5.3,-3.2,i,nt,nt
